Results: ChEMBL document CHEMBL4334552, “Discovery of BMS-986260, a Potent, Selective, and Orally Bioavailable TGFβR1 Inhibitor as an Immuno-oncology Agent” (ACS Med Chem Lett, 2020)

Tests used:
[1] = Protein binding in rat serum assessed as unbound fraction; assay type: ADME, cell-free
[2] = molecular target: T1, TGF-beta receptor type-1 (Mus musculus, UniProt Q64729); assay: Inhibition of TGFbetaR1 in TGFbeta-stimulated mouse NIH3T3 cells assessed as reduction in SMAD3 phosphorylation; assay type: cell-based
T1 sequence (Q64729 whole entry): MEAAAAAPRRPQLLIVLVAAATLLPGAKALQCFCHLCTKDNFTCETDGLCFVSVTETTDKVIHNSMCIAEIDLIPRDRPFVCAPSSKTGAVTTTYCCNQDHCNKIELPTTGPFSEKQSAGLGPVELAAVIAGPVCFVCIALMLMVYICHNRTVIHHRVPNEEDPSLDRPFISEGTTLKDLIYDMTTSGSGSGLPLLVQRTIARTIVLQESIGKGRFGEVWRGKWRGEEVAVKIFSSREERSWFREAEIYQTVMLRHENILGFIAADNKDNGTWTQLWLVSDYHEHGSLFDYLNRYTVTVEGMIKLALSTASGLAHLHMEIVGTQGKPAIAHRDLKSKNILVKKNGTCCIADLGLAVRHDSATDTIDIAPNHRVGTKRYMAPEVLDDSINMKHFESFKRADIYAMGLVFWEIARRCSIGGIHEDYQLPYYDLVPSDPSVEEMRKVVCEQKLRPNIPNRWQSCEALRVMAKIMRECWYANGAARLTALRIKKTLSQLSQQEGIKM

[3] = Half life in human hepatocytes; assay type: ADME, cell-based, Hepatocyte
[4] = Volume of distribution at steady state in Beagle dog at 1 mg/kg, iv; assay type: ADME, organism-based, Canis lupus familiaris; settings: in vivo, read-out: Vdss
Procedure, shortened: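 Male Beagle dogs (n = 2) were pretreated with pentagastrin and dosed iv at 1 mg/kg and po at 5 mg/kg. The oral vehicle was 5% ethanol, 45% PEG400 and 50% 25 mM acetate buffer pH 4.0. The iv vehicle was 5:45:50 EtOH/PEG400/saline at 1 mL/kg.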

N#Cc1cnc2ccc(-c3c(-c4ccc(F)c(Cl)c4)ncn3CCO)nn12 gave a fraction unbound [1] of 0.1, an IC50 [2] of 50 nM and a half-life [3] of 54 min. The Vd [4] was 1.1 L/kg.
